From ChEMBL document CHEMBL3112398, “Qualification of LSP1-2111 as a Brain Penetrant Group III Metabotropic Glutamate Receptor Orthosteric Agonist” (ACS Med Chem Lett, 2014)

Experiments:
[1] = Drug uptake in rat Sprague-Dawley ECF at 10 mg/kg, sc after 60 mins by quantitative microdialysis method; format: ADME, organism-based; parameters: dose 10 mg/kg, route subcutaneous; details: read-out: Drug uptake
Outline: (§1)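 Rat in vivo microdialysis with a MetaQuant probe at a low flow rate of 0.1 μL/min after SC doses of 10 or 30 mg/kg. Brain ECF dialysate and plasma concentrations followed over time. ECF values corrected for 96% in vivo probe recovery.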

Brain [2] = assay: Drug uptake in Sprague-Dawley rat brain at 10 mg/kg, sc after 30 mins by quantitative microdialysis method; format: ADME, organism-based; parameters: dose 10 mg/kg, route subcutaneous; details: in vivo, 0.5 h
Outline: (§2)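 Rats dosed SC at 10 mg/kg with drug in saline at pH 7.4; plasma, CSF and brain homogenate sampled over a 6 h time course (0.5–6 h), N = 4. Brain not perfused before homogenization. AUC0-6 computed from the concentration–time profiles.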

Plasma [3] = assay: Maximum unbound concentration in Sprague-Dawley rat plasma at 10 mg/kg, sc after 0.5 hrs by quantitative microdialysis method; details: in vivo
[4] = Fraction unbound in human plasma; format: ADME, cell-free
Plasma [5] = assay: Plasma concentration in Sprague-Dawley rat at 10 mg/kg, sc after 0.5 to 6 hrs by quantitative microdialysis method; format: ADME, organism-based; parameters: dose 10 mg/kg, route subcutaneous; details: in vivo; outline: as §2
[6] = Thermodynamic solubility of the compound at pH 7.4; format: physicochemical; details: buffer, read-out: Therm_solubility
[7] = Tmax in Sprague-Dawley rat at 10 mg/kg, po; format: ADME, organism-based; parameters: dose 10 mg/kg, route oral; details: in vivo
Outline: (§3)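 SD rats given IV (1 mg/kg) or oral (10 mg/kg) doses as a solution in saline buffered to pH 7.4, dose volume 5 mL/kg, N = 2. Plasma concentration–time profiles analysed by noncompartmental analysis; reported values are means.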

[8] = AUC (infinity) in Sprague-Dawley rat at 10 mg/kg, po; format: ADME, organism-based; parameters: time infinity, dose 10 mg/kg, route oral; details: plasma
Outline: (§4)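 Plasma concentrations were followed over time. Pharmacokinetic parameters were derived by noncompartmental analysis and reported as means of N = 2 animals.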

MDR1 [9] = assay: Apparent permeability from apical to basolateral side in MDCK cells expressing MDR1; format: ADME, cell-based, Canis lupus familiaris; details: dog
Outline: (§5)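 Bidirectional transport across MDCK/MDR1 monolayers, apparent permeability measured A→B and B→A. The B→A/A→B ratio is used as an indicator of P-gp substrate behaviour.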

[10] = Lipophilicity, log D of the compound at pH 7.4; format: physicochemical; details: buffer
[11] = Ratio of AUC (0 to 6 hrs) from CSF to plasma in Sprague-Dawley rat at 10 mg/kg, sc by quantitative microdialysis method; format: ADME, organism-based; parameters: dose 10 mg/kg, route subcutaneous
Outline: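 Rats given 10 mg/kg SC, formulated in saline at pH 7.4 (N = 4). Plasma, CSF and brain were sampled over a 6 h time course starting at 0.5 h. Brain was homogenized without perfusion, so capillary blood was retained. Ratios were calculated from AUC0-6 of CSF or brain homogenate versus plasma.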

[12] = Fraction unbound in mouse brain homogenates; format: ADME, tissue-based; details: brain homogenate
[13] = Fraction unbound in mouse plasma; format: ADME, cell-free
[14] = Ratio of AUC (0 to 6 hrs) from brain to plasma in Sprague-Dawley rat at 10 mg/kg, sc by quantitative microdialysis method; format: ADME, organism-based; parameters: dose 10 mg/kg, route subcutaneous; details: in vivo
[15] = Half life in Sprague-Dawley rat plasma at 10 mg/kg, sc by quantitative microdialysis method; format: ADME, organism-based; parameters: dose 10 mg/kg, route subcutaneous; outline: as §2
Brain [16] = assay: Drug uptake in Sprague-Dawley rat brain at 10 mg/kg, sc after 4 hrs by quantitative microdialysis method; format: ADME, organism-based; parameters: dose 10 mg/kg, route subcutaneous; details: in vivo; outline: as §2
[17] = AUC (infinity) in Sprague-Dawley rat at 1 mg/kg, iv; format: ADME, organism-based; parameters: time infinity, dose 1 mg/kg, route intravenous; details: plasma; outline: as §4
Homo sapiens [18] = organism: Homo sapiens; assay: Selectivity for mGlu4 receptor (unknown origin) over mGlu7 receptor (unknown origin)
[19] = Kinetic aqueous solubility of the compound; format: physicochemical; details: buffer; read-out: Kinetic_solubility
Outline: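 Kinetic aqueous solubility determined in an assay developed and optimized for lipophilic compounds; detection limit 800 μM.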

[20] = AUC (0 to 6 hrs) in Sprague-Dawley rat plasma at 10 mg/kg, sc by quantitative microdialysis method; format: ADME, organism-based; parameters: time < 6 hr, dose 10 mg/kg, route subcutaneous; outline: as §2
Homo sapiens [21] = organism: Homo sapiens; assay: Selectivity for mGlu4 receptor (unknown origin) over mGlu6 receptor (unknown origin)
[22] = Oral bioavailability in Sprague-Dawley rat at 10 mg/kg; format: ADME, organism-based; details: in vivo; outline: as §3
[23] = Fraction unbound in rat plasma; format: ADME, cell-free
[24] = Plasma concentration in Sprague-Dawley rat at 10 mg/kg, sc after 60 mins by quantitative microdialysis method; format: ADME, organism-based; parameters: dose 10 mg/kg, route subcutaneous; outline: as §1
[25] = Plasma clearance in Sprague-Dawley rat at 1 mg/kg, iv; format: ADME, organism-based; parameters: dose 1 mg/kg, route intravenous; outline: as §3
[26] = Passive apparent permeability of the compound by PAMPA; format: ADME
[27] = Plasma concentration in Sprague-Dawley rat at 30 mg/kg, sc after 60 mins by quantitative microdialysis method; format: ADME, organism-based; parameters: dose 30 mg/kg, route subcutaneous; outline: as §1
[28] = Drug uptake in Sprague-Dawley rat ECF at 30 mg/kg, sc after 60 mins by quantitative microdialysis method; format: ADME, organism-based; parameters: dose 30 mg/kg, route subcutaneous; details: read-out: Drug uptake; outline: as §1
[29] = Half life in Sprague-Dawley rat at 1 mg/kg, iv; format: ADME, organism-based; parameters: dose 1 mg/kg, route intravenous; details: in vivo; outline: as §3
HepG2 = assay: Cytotoxicity against human HepG2 cells by luminescence assay; format: cell-based
hERG (KCNH2) = hERG (KCNH2) (Homo sapiens, UniProt Q12809); assay: Inhibition of human ERG channel at 30 uM by ionworks assay
Chain of hERG (KCNH2) (Q12809 whole entry): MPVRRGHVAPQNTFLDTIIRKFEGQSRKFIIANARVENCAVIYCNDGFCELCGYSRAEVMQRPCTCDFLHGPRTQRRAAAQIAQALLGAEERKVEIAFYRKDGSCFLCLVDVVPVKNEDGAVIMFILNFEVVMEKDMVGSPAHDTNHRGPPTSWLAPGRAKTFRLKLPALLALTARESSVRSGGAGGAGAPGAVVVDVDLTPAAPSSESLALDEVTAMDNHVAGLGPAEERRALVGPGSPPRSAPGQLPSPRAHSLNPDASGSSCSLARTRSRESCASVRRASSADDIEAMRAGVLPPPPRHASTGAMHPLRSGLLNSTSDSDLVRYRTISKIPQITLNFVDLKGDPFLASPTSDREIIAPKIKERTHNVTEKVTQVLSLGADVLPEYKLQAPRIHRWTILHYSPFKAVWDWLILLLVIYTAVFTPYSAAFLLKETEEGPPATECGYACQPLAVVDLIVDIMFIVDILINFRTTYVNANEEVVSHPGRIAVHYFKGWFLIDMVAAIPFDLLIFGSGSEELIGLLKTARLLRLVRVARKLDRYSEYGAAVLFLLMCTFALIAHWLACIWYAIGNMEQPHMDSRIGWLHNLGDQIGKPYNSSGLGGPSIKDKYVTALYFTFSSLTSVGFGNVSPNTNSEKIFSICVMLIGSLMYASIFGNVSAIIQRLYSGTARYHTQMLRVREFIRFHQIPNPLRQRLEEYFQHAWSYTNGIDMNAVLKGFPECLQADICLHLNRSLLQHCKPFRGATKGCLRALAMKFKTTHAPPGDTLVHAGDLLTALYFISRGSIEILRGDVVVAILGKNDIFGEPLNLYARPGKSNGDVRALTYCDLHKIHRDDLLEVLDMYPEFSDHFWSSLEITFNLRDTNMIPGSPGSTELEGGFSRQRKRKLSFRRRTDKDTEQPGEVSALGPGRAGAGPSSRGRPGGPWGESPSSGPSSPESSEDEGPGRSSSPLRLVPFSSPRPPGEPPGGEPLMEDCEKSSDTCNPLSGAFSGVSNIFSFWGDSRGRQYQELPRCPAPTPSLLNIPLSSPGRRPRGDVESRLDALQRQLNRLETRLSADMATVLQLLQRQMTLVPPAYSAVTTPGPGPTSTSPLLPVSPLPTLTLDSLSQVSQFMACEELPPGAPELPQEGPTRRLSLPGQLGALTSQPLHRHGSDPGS

Liver microsome [30] = assay: Intrinsic clearance in human liver microsomes; format: ADME
Brain [31] = assay: AUC (0 to 6 hrs) in Sprague-Dawley rat brain at 10 mg/kg, sc by quantitative microdialysis method; format: ADME, organism-based; parameters: time < 6 hr, dose 10 mg/kg, route subcutaneous; details: in vivo; outline: as §2
Homo sapiens [32] = organism: Homo sapiens; assay: Selectivity for mGlu4 receptor (unknown origin) over mGlu8 receptor (unknown origin)
MDR1 [33] = assay: Apparent permeability from basolateral to apical side in MDCK cells expressing MDR1; format: ADME, cell-based, Canis lupus familiaris; details: dog; outline: as §5
[34] = Cmax in Sprague-Dawley rat at 10 mg/kg, po; format: ADME, organism-based; parameters: dose 10 mg/kg, route oral; details: in vivo; outline: as §3
[35] = target: Metabotropic glutamate receptor 4 (Homo sapiens, UniProt Q14833); assay: Displacement of [3H]-L-AP4 from human mGlu4 receptor
Chain of Metabotropic glutamate receptor 4 (Q14833 whole entry): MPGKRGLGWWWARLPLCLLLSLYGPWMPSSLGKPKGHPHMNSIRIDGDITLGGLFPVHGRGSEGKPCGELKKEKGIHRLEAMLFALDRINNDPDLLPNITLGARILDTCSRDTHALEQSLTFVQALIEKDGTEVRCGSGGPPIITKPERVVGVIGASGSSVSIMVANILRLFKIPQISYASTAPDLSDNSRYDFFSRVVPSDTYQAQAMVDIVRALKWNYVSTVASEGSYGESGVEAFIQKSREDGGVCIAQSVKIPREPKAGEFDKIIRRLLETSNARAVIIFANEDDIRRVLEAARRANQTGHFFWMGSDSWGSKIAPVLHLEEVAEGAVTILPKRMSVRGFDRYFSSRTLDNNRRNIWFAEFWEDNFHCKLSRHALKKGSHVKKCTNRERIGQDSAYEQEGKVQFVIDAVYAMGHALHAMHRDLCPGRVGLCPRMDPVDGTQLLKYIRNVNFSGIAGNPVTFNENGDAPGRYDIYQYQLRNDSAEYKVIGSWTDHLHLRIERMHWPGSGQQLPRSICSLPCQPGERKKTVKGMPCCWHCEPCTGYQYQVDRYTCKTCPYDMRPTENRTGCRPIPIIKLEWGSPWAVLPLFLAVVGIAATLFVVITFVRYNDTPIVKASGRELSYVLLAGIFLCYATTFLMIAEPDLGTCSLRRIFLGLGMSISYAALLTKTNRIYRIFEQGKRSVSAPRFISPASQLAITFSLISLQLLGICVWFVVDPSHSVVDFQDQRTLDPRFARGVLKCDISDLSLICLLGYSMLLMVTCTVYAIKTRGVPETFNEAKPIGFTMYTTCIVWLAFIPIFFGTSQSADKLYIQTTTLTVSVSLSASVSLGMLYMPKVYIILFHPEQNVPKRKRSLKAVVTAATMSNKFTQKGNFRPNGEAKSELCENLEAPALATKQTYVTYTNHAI

Brain [36] = assay: Drug uptake in Sprague-Dawley rat brain at 10 mg/kg, sc after 6 hrs by quantitative microdialysis method; format: ADME, organism-based; parameters: dose 10 mg/kg, route subcutaneous; details: in vivo; outline: as §2
[37] = Volume of distribution at steady state in Sprague-Dawley rat at 1 mg/kg, iv; format: ADME, organism-based; parameters: dose 1 mg/kg, route intravenous; details: in vivo, read-out: Vdss; outline: as §3
[38] = Fraction unbound in rat brain homogenates; format: ADME, tissue-based; details: brain homogenate
[39] = Drug uptake in Sprague-Dawley rat CSF at 10 mg/kg, sc after 6 hrs by quantitative microdialysis method; format: ADME, organism-based, Cerebrospinal fluid; parameters: dose 10 mg/kg, route subcutaneous; details: read-out: Drug uptake; outline: as §2
[40] = AUC (0 to 6 hrs) in Sprague-Dawley rat CSF at 10 mg/kg, sc by quantitative microdialysis method; format: ADME, organism-based; parameters: time < 6 hr, dose 10 mg/kg, route subcutaneous; outline: as §2
Liver microsome [41] = assay: Intrinsic clearance in rat liver microsomes; format: ADME

SMILES: COc1cc(C(O)P(=O)(O)CC[C@H](N)C(=O)O)cc([N+](=O)[O-])c1O (mixture of isomers)
- concentration at 1 h [1]: 1.8 µM
- Drug uptake (Brain [2]): 1 µM
- Cp(f) (Plasma [3]): 55.2 µM
- fraction unbound [4]: 0.73
- Cp (Plasma [5]): 0.15 µg/mL
- solubility thermodynamic [6]: > 1.8 mg/mL
- Tmax [7]: 84 min
- AUC(0-inf) [8]: 0.2 µg·h/mL
- Papp A→B (MDR1 [9]): 2 nm/s
- logD [10]: -0.7
- Ratio AUC [11]: 12%
- fraction unbound [12]: > 0.99
- fraction unbound [13]: > 0.99
- Ratio AUC [14]: 2.4%
- half-life [15]: 20 min
- Drug uptake (Brain [16]): 0.08 µM
- AUC(0-inf) [17]: 2.8 µg·h/mL
- Selectivity ratio (Homo sapiens [18]): 25
- solubility kinetic [19]: > 800 µM
- AUC(0-t) at 6 h [20]: 30 µg·h/mL
- Selectivity ratio (Homo sapiens [21]): 1
- bioavailability [22]: 0.8%
- fraction unbound [23]: > 0.99
- concentration at 1 h [24]: 31 µM
- clearance [25]: 0.372 L/h/kg
- Papp [26]: < 1 nm/s
- concentration at 1 h [27]: 114 µM
- concentration at 1 h [28]: 9.8 µM
- half-life [29]: 18 min
- Activity (HepG2): Non-toxic
- inhibition at 30 µM (hERG (KCNH2)): 14%
- CLH (Liver microsome [30]): 0.1 L/min
- AUC (Brain [31]): 0.7 µg·h/g
- Selectivity ratio (Homo sapiens [32]): 30
- Papp B→A (MDR1 [33]): 5 nm/s
- Cmax [34]: 0.092 µg/mL
- IC50 [35]: 8.6 µM
- Drug uptake (Brain [36]): 0.4 µM
- Vd [37]: 0.1 L/kg
- fraction unbound [38]: > 0.99
- concentration at 6 h [39]: 0.7 µM
- AUC(0-t) at 6 h [40]: 3.5 µg·h/mL
- CLH (Liver microsome [41]): 3.1 mL/min

SMILES: N[C@@H](CCP(=O)(O)C(O)c1ccc(OCC(=O)O)cc1)C(=O)O (stereo partly specified)
- Selectivity ratio (Homo sapiens [18]): 100
- Selectivity ratio (Homo sapiens [21]): 40
- Selectivity ratio (Homo sapiens [32]): 300
